Results from the RNAGym collection of RNA variant scans (doi:10.1038/s41586-018-0170-7).

B1: tRNA (parent)
chain: GUUCCGUUGGCGUAAUGGUAACGCGUCUCCCUCCUAAGGAGAAGACUGCGGGUUCGAGUCCCGUACGGAACG

Variants of: B1
Assay: yeast fitness, log relative to wild type (ln ratio); higher = fitter; tRNA-Arg(CCU), competitive growth, 37 C, 1 M NaCl
Outline: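 BY4742 cells without the chromosomal tRNA-Arg(CCU) gene carried a combinatorial variant library on a HIS3 centromeric plasmid, from two independent transformations. After 4 generations in SC-HIS at 30 °C, pools spent ~6.5 generations (~26.5 h) in SC-HIS 1M NaCl at 37 °C, giving three outputs per input, and 125 bp paired-end Illumina reads counted the variants. Fitness is the natural log of each genotype's generations over the wild type's, with generations taken as OD-scaled log2 output/input frequency weighted by inverse variance across replicates.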

Variant	yeast fitness (ln)
G6U C27U A43C C46U C66A A69G A70U C71U	-0.611
G6U C27U C46U C66A A69G A70U C71U	-0.328
G6A C27U C66A A69G A70U	-0.243
G6U C27U A43C C46U C66A A69G	-0.0652
G6U A69G A70G C71U	-0.282
G6U C27U C46U C66A A69G C71U	-0.507
G6U A43C C46U C66A A69G A70U	-0.113
G6U A43C C46U C66A A69G A70G	-0.147
G6U A43C C46U C66A	-0.00135
G6U A43C C46U C66U	-0.258
G6U C27U A43C A70G C71U	-0.348
G6A C27U C66A A69G A70U C71U	-0.0879
G6U A43C C46U	-0.193
G6U C27U A43C A69G C71U	-0.384
G6A C66U C71U	-0.0335
G6U A43C C46U A69G C71U	-0.234
G6U C27U C46U C66A C71U	-0.0489
G6U	-0.0403
G6A C27U C66A A70U	-0.107
G6A C27U C66A A70G	-0.136
G6U C27U A69G A70G C71U	-0.394
G6U A43C C66A A69G A70U	-0.215
G6U A43C C66A A69G A70G	-0.373
G6A C27U C46U C66U A69G A70G C71U	-0.215

Variant	yeast fitness (ln)
G6U C27U A43C C46U C66A A69G A70U	-0.462
G6U C27U A43C C46U C66A A69G A70G	-0.471
G6U A43C A69G A70G	-0.371
G6U A43C A69G A70U	-0.371
G6U C27U A43C C66U	-0.227
G6U C27U A43C C66A	-0.0198
G6A C27U C46U C66A A70G C71U	-0.252
G6A C66U A69G A70G	-0.0412
G6A C66U A69G A70U	-0.335
G6U C27U A43C C46U	-0.155
G6U C27U C66U A70U C71U	-0.36
G6U C46U C66A	0.00404
G6U C27U	-0.111
G6A C27U C46U C66U A70G	-0.0516
G6A C27U C46U C66U A70U	-0.0845
G6U A43C C46U C71U	-0.193
G6A C27U C46U C66A A70G	-0.218
G6A C27U C46U C66A A70U	-0.102
G6U C27U A43C	-0.197
G6U A69G A70U C71U	-0.394
G6A C46U A70U C71U	-0.15
G6U A43C C46U C66U A70G C71U	-0.295
G6A C46U C66U A70U C71U	-0.423
G6U C27U A43C C46U A70U C71U	-0.336

Variant	yeast fitness (ln)
G6U C27U A70G C71U	-0.368
G6U C46U C66A A69G A70G C71U	-0.414
G6U A69G A70G	-0.16
G6U A69G A70U	-0.145
G6U C27U A43C C46U C66A A70G	-0.123
G6U C27U A43C C46U C66A A70U	-0.382
G6A C46U A69G	-0.469
G6A C27U C66A A69G A70G C71U	-0.288
G6U C27U C46U A70G C71U	-0.321
G6U C27U C46U C66U A69G C71U	-0.543
G6U C27U A43C C66A A69G A70G C71U	-0.338
G6A C66U A70U	-0.0184
G6A C66U A70G	-0.00631
G6A C46U C66U A69G	-0.0205
G6U C27U C66U A69G A70G	-0.306
G6U C27U C66U A69G A70U	-0.329
G6A C27U C66U C71U	-0.171
G6U C27U A43C C46U C66U A69G A70U C71U	-0.535
G6U C27U A43C C66A A70G	-0.293
G6U C27U A43C C66A A70U	-0.185
G6U C27U A43C C66A C71U	-0.425
G6A C66A A70U C71U	-0.241
G6U C27U A43C C46U C66U A69G C71U	-0.432
G6U C27U C66A A69G	-0.0157

Variant	yeast fitness (ln)
G6A C46U A69G A70U C71U	-0.218
G6U C27U C46U C66U A70U	-0.19
G6U C27U C46U C66U A70G	-0.207
G6U A70U C71U	-0.14
G6U A43C C46U C66A A69G C71U	-0.548
G6U C27U A70U C71U	-0.27
G6U C27U A69G A70U C71U	-0.513
G6U C27U A43C C46U A69G A70G C71U	-0.356
G6A C27U C66U A70U C71U	-0.312
G6U C27U A43C C46U C71U	-0.254
G6U C27U A43C A69G A70G	-0.401
G6U C27U A43C A69G A70U	-0.391
G6U A43C C66U A70G C71U	-0.392
G6U C27U C66U A69G C71U	-0.377
G6A C27U C46U C66A A69G A70G C71U	-0.221
G6U C27U A43C C66U A69G A70U C71U	-0.341
G6U A43C C66U A69G A70G	-0.333
G6U A43C C66U A69G A70U	-0.356
G6U A43C C46U A69G A70G	-0.232
G6U A43C C46U A69G A70U	-0.236
G6A C27U C66U A70G C71U	-0.249
G6A C27U C46U C66U A69G A70U C71U	-0.302
G6U C27U C71U	-0.222
G6U A43C C46U C66U A69G A70G	-0.313

Variant	yeast fitness (ln)
G6U A43C C46U C66U A69G A70U	-0.347
G6U A43C C66U A70U	-0.301
G6U A43C C66U A70G	-0.273
G6U A43C	-0.132
G6U C46U	-0.0183
G6U C27U C66U A69G	-0.276
G6A C46U C66A C71U	-0.349
G6U C27U C66U C71U	-0.256
G6A C46U C66U A69G C71U	-0.0544
G6A C27U C46U C66U A69G A70U	-0.196
G6A C27U C46U C66U A69G A70G	-0.213
G6A C27U C46U C66A A70U C71U	-0.234
G6U C27U A43C C66A A69G A70U	-0.282
G6U C27U A43C C66A A69G A70G	-0.453
G6U C27U A43C C46U C66U A70U C71U	-0.467
G6U C27U A43C C46U A70U	-0.206
G6U C27U A43C C46U A70G	-0.248
G6U C27U C66A A70G C71U	-0.294
G6U A43C C46U C66A A69G	0.0709
G6U C27U A43C C46U C66A A69G C71U	-0.439
G6U C27U C46U C66A A69G A70G C71U	-0.254
G6A C66A A69G A70G	-0.159
G6A C27U C46U C66U A70G C71U	-0.387
G6A C27U C46U C71U	-0.176

Variant	yeast fitness (ln)
G6U A43C C66U A69G C71U	-0.394
G6U C27U A43C A70U C71U	-0.445
G6U C27U A43C C46U C66A A69G A70G C71U	-0.312
G6U C27U A43C C46U C66A A70U C71U	-0.357
G6A C66U A69G	-0.0231
G6U C27U A43C C46U A69G A70U C71U	-0.45
G6A C66A A69G A70G C71U	-0.163
G6U C27U A43C C46U A70G C71U	-0.337
G6U A43C A69G A70U C71U	-0.447
G6A C46U C66U A69G A70U	-0.202
G6A C46U C66U A69G A70G	-0.0235
G6A C27U C71U	-0.204
G6U A43C A70G C71U	-0.249
G6U C27U A43C C66A A70U C71U	-0.477
G6U A69G C71U	-0.233
G6U C27U A43C C46U A69G	-0.268
G6A C46U A70G C71U	-0.145
G6U C27U A69G	-0.222
G6A C46U C66A A70U C71U	-0.211
G6U C27U C46U A69G A70G C71U	-0.342
G6A C27U C46U C66U A69G C71U	-0.446
G6A C46U A69G C71U	-0.109
G6A C66U A69G C71U	-0.085
G6U A43C C46U C66A A70U	-0.113

Variant	yeast fitness (ln)
G6U A43C C46U C66A A70G	-0.0224
G6U A43C C46U C66U C71U	-0.254
G6A C46U A69G A70G C71U	-0.146
G6U C27U C66A A69G C71U	-0.806
G6A C66U A70G C71U	-0.358
G6A C46U C66A A69G A70G C71U	-0.185
G6U C27U A43C A69G A70G C71U	-0.49
G6U C27U C66A A69G A70U C71U	-0.378
G6U A70G C71U	-0.153
G6U C46U C66A A69G A70G	-0.00994
G6U C46U C66A A69G A70U	-0.302
G6U C46U A70G C71U	-0.202
G6U A43C C66U C71U	-0.422
G6U C46U A69G	-0.397
G6U C27U C66A A69G A70G C71U	-0.329
G6U C27U A43C C46U C66U A69G A70U	-0.416
G6U C27U A43C C46U C66U A69G A70G	-0.396
G6A C27U C66U A69G C71U	-0.594
G6A C66U A69G A70U C71U	-0.447
G6U C46U C66A A69G A70U C71U	-0.418
G6A C46U A69G A70G	-0.18
G6A C46U A69G A70U	-0.176
G6U A43C C66A C71U	-0.177
